Measurements collected from several papers.
Lines come from different studies, so protocols differ.
EGFR G719C: Epidermal growth factor receptor (EGFR, Homo sapiens, UniProt P00533, G719C)
EGFR A750P/del747-749: Epidermal growth factor receptor (EGFR, Homo sapiens, UniProt P00533, A750P/del747-749)
EGFR L861Q: Epidermal growth factor receptor (EGFR, Homo sapiens, UniProt P00533, L861Q)
EGFR: Epidermal growth factor receptor (EGFR, Homo sapiens, UniProt P00533)
EGFR del746-750: Epidermal growth factor receptor (EGFR, Homo sapiens, UniProt P00533, del746-750)
EGFR L858R/T790M: Epidermal growth factor receptor (EGFR, Homo sapiens, UniProt P00533, L858R/T790M)
EGFR G719S: Epidermal growth factor receptor (EGFR, Homo sapiens, UniProt P00533, G719S)
EGFR del752-759: Epidermal growth factor receptor (EGFR, Homo sapiens, UniProt P00533, del752-759)

With `CNCc1ccccc1-c1csc([C@H](C)Nc2nc(C)nc3cc(OC)c(OC)cc23)c1` the remaining binding was 100% (Epidermal growth factor receptor (EGFR, Homo sapiens, UniProt P00533, del747-752/P753S); cell-free assay; competition with immobilised ligand; 1 µM).
`c1cncc(-c2cccc(Nc3nccc(NC4CCCCC4)n3)c2)c1` gave a remaining binding of 70% (EGFR G719C; binding; competition with immobilised ligand; 10 µM).
With `O=C(c1ccc(Nc2nccc(-c3cc4ccccc4s3)n2)cc1)N1CCC(N2CCCC2)CC1` the remaining binding was 93% (EGFR G719C; binding; competition with immobilised ligand; 1 µM).
`CCOCCn1cc(C(=O)Nc2ccc(-n3nc(-c4cccnc4)cc3C(F)(F)F)cn2)ccc1=O` gave a remaining binding of 96% (EGFR A750P/del747-749; cell-free assay; competition with immobilised ligand; 1 µM).
With `COc1ccnn2ncc(-c3ccnc(N(C)C)n3)c12` the remaining binding was 92% (EGFR G719C; binding; 1 µM).
`Cc1cnc(Nc2ccc(C(=O)N3CCC(N4CCCC4)CC3)cc2)nc1-c1cc2ccccc2s1` gave a remaining binding of 92% (EGFR G719C; binding; competition with immobilised ligand; 1 µM).
`O=C(NCC1CCOCC1)c1n[nH]cc1NC(=O)c1c(F)cccc1F` gave a remaining binding of 100% (EGFR L861Q; binding; competition with immobilised ligand; 1 µM).
For `CCN1CCN(Cc2ccc(C(=O)Nc3ccc(C)c(Oc4ccc5c(c4)CC(=O)N5)c3)cc2C(F)(F)F)CC1`, the remaining binding was 77% (EGFR L861Q; binding; competition with immobilised ligand; 1 µM).
With `O=C(NCCCN1CCOCC1)c1ccc(Nc2ncc(Cl)c(-c3ccc(Cl)s3)n2)cc1` the remaining binding was 100% (EGFR G719C; binding; competition with immobilised ligand; 1 µM).
`Cn1cc(Cl)c2c(Oc3c(F)cc(Nc4cc(Cl)nc(N)n4)cc3F)ccnc21` gave a remaining binding of 88% (Epidermal growth factor receptor (EGFR, Homo sapiens, UniProt P00533, T790M); cell-free assay; competition with immobilised ligand; 0.1 µM).
The remaining binding of `O=C(c1ccc(Nc2ncc(Cl)c(-c3ccc(Cl)s3)n2)cc1)N1CCC(N2CCCC2)CC1` is reported as 72% (EGFR A750P/del747-749; binding; competition with immobilised ligand; 1 µM).
The remaining binding of `CC1CCCN1c1nccc(-c2cnn3ncccc23)n1` (stereo not drawn) is reported as 100% (EGFR; binding; 1 µM).
The remaining binding of `COc1ncc2cc3ccccc3nc2c1C#N` is reported as 87% (EGFR del746-750; cell-free assay; competition with immobilised ligand; 5 µM).
`CN(C)c1nccc(-c2cnn3ncccc23)n1` has a remaining binding of 90% (EGFR L861Q; binding; 1 µM).
For `O=C(Nc1c[nH]nc1C(=O)NC1CCNCC1)c1cc(F)cc(F)c1`, the remaining binding was 96% (EGFR; binding; competition with immobilised ligand; 1 µM).
`Cc1c(-c2ccccc2)oc2c(C(=O)OCCN3CCCCC3)cccc2c1=O` gave a remaining binding of 88% (EGFR; cell-free assay; competition with immobilised ligand; 10 µM).
`CN1CCN(c2ccc(Nc3nccc(-c4ccccc4)n3)cc2C(F)(F)F)CC1` has a remaining binding of 93% (EGFR L858R/T790M; binding; 10 µM).
For `CC(C)(O)c1cncc(-c2nc3ccc(F)cc3n2C2CC2)c1`, the remaining binding was 100% (EGFR L861Q; cell-free assay; competition with immobilised ligand; 1 µM).
The remaining binding of `O=C(NC1CCC1)c1ccc2nc(-c3cccc(NS(=O)(=O)NCCN4CCCCC4)c3)cn2c1` is reported as 100% (Epidermal growth factor receptor (EGFR, Homo sapiens, UniProt P00533, del747-750/T751S); cell-free assay; competition with immobilised ligand; 10 µM).
The remaining binding of `COc1cccc(CNC(=O)c2nc3scc(COCc4ccc(C(=O)O)cc4)c3c(=O)[nH]2)c1` is reported as 76% (EGFR A750P/del747-749; cell-free assay; competition with immobilised ligand; 1 µM).
`C[C@@H]1CN(c2ccc3ncc(-c4ccc5[nH]nc(C6CC6)c5c4)n3n2)C[C@H](C)O1` has a remaining binding of 60% (EGFR; binding; competition with immobilised ligand; 50 nM).
For `COc1cnc(Nc2cccc(S(N)(=O)=O)c2)nc1N1CCN(c2ccccc2)C(=O)C1`, the remaining binding was 72% (EGFR L858R/T790M; binding; competition with immobilised ligand; 1 µM).
`O=C1CCc2cc(Nc3cc(OC4CCOCC4)c([N+](=O)[O-])cc3Cl)ccc2N1` has a remaining binding of 100% (EGFR L861Q; cell-free assay; competition with immobilised ligand; 1 µM).
For `Nc1ncc2c(n1)-c1c([nH]c3ccc(C#CC4CC4)cc13)CCCC2`, the remaining binding was 87% (EGFR L858R/T790M; binding; competition with immobilised ligand; 1 µM).
`O=C(c1ccc(Nc2ncc(Cl)c(-c3cc4ccccc4s3)n2)cc1)N1CCC(N2CCCC2)CC1` has a remaining binding of 64% (EGFR L858R/T790M; binding; competition with immobilised ligand; 1 µM).
`FC(F)(F)Oc1cccc(-c2cnc3ccc(-c4ccncc4)nn23)c1` gave a remaining binding of 79% (EGFR; cell-free assay; competition with immobilised ligand; 5 µM).
With `C[C@H]1CCN(c2nccc(-c3cnn4ncccc34)n2)C1` the remaining binding was 75% (EGFR G719S; binding; 1 µM).
The remaining binding of `CN(C)c1ncnc(-c2ccc3nc(Nc4cc(CN5CCN(C(=O)CC(F)(F)F)CC5)ccn4)[nH]c3c2)c1Cl` is reported as 82% (EGFR L858R/T790M; cell-free assay; competition with immobilised ligand; 1 µM).
With `CN1CCN(c2ccc(Nc3nccc(-c4cccc([N+](=O)[O-])c4)n3)cc2C(F)(F)F)CC1` the remaining binding was 96% (EGFR L861Q; binding; 10 µM).
With `CNC(=O)[C@@H]1CC[C@@H](n2c(-c3ccc4cnccc4c3)nc3ccc(C(=O)NCc4cccc(C(N)=O)c4)cc32)C1` the remaining binding was 100% (EGFR G719S; binding; competition with immobilised ligand; 1 µM).
The remaining binding of `N[C@H]1CCN(c2nccc(-c3cnn4ncccc34)n2)C1` is reported as 98% (EGFR del746-750; binding; 1 µM).
For `O=C(NCCCN1CCOCC1)c1ccc(Nc2nccc(-c3cc4ccccc4s3)n2)cc1`, the remaining binding was 88% (Epidermal growth factor receptor (EGFR, Homo sapiens, UniProt P00533, L858R); binding; competition with immobilised ligand; 1 µM).
`CN(C)c1nccc(-c2cnc3ncccn23)n1` has a remaining binding of 63% (EGFR; binding; 1 µM).
`COc1cnc(Nc2cccc(S(N)(=O)=O)c2)nc1N1CCN(c2ccccc2)CC1` has a remaining binding of 94% (EGFR del752-759; binding; competition with immobilised ligand; 1 µM).
The remaining binding of `CN(c1nccc(-c2cnn3ncccc23)n1)C1CC1` is reported as 100% (EGFR L858R/T790M; binding; 1 µM).
`CC(=O)N1CCC(c2ccc(C(=O)NC(=N)N)cc2C(F)(F)F)CC1` gave a remaining binding of 90% (EGFR del752-759; cell-free assay; competition with immobilised ligand; 1 µM).
